Screens (PubChem BioAssay)
Shown are actives, neighbours in structure and some others; about 1.8% of the full set was active somewhere.
MT1-MMP act inh = blocks activation of human MT1-MMP; P50281; HT1080 RFP-PRO-GFP cells, GFP/RFP ratio fluorescence, overnight; percent of plate control window, DMSO zero; GFP/RFP ratio change, % at 20 µM; 360,000 compounds, 0.061% hits;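 active = GFP/RFP ratio change of at least 30% with cell ATP level not reduced by more than half and red fluorescence within 50% of control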
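Assay system – RFP-PRO-GFP reporter HT1080 cells · Compound dosing – single dose of 20 µM compound, 1% DMSO final · Incubation – overnight compound exposure at 37 °C · Measure – GFP/RFP fluorescence ratio · Benchmarks – DMSO wells and RFP-L50D-GFP cells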
DAGLB inh = blocks human DAGLB lipase activity. AID 504411. inhibition, % at 5.17 µM. Q8NCG7. 340,000 compounds, 0.059% hits. HEK293T DAGLB membrane lysate, EnzChek fluorogenic substrate; in the data active = inhibition above about 34%
Target sequence (Q8NCG7 whole entry, looked up): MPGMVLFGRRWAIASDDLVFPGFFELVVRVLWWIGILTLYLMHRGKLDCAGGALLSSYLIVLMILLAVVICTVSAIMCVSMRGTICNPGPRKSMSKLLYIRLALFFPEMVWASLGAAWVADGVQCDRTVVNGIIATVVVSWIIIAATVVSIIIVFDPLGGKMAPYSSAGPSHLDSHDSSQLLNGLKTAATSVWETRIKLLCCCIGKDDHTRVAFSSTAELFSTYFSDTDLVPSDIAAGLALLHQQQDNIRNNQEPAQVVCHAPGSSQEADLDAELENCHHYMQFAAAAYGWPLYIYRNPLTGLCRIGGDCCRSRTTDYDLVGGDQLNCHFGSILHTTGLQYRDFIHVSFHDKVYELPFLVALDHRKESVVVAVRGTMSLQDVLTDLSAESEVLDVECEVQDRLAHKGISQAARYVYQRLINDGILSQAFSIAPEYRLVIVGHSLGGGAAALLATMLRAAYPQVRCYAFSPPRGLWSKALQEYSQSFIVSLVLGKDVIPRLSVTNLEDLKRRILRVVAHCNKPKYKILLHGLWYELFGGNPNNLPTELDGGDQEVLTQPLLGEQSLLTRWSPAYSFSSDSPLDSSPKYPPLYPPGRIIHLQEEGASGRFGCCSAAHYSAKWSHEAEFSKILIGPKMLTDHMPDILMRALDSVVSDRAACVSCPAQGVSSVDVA
Ecoli rRNA inh = inhibitors of bacterial rRNA selective over humanized ribosomes | E. coli WT GFP vs humanized-ribosome RFP mutants, fluorescence, 24 h; stronger effect = lower value; DMSO median 0, no signal -100 | GFP signal change (wild-type ribosome), % (no concentration beside the values) | 350,000 compounds, 1.6% hits;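 active = significant combined selectivity score with lowered wild-type GFP, culture density cut under 30%, mutant RFP and density less affected; inactive = any of these conditions unmet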
Cneo AK release = Cryptococcus neoformans lysis via adenylate kinase release; C. neoformans lysis, adenylate kinase release luminescence, 4 h; normalised: neutral wells 0, clomiphene wells 100; lysis activity, % at 15 µM; 360,000 compounds, 0.2% hits; AID 651654;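 active = mean lysis activity across replicates of at least 80%, whatever share of replicates individually reach that level; inactive = mean lysis activity below 80%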
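Schedule: static 4 h at 37 °C with compound, 1 h detection; system: C. neoformans cells; benchmarks: Clomiphene as positive control; buffer or medium: fresh YPD medium; measure: luminescence rise reflecting yeast cell lysis; measured by: luminescent adenylate kinase detection reagent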
SKN-1 block = inhibitors of C. elegans SKN-1. 360,000 compounds, 0.49% hits. AID 624304. C. elegans VP596 Pgst-4::GFP/RFP ratio, acrylamide-induced, 24 h. inhibition, % at 21.8 µM;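 active = interference check ratio from 0.5 to 1.5 plus GFP to RFP signal ratio inhibition reaching or exceeding a fixed threshold, cut at about 30% in these data, passing the limit was not always enough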
iPSC survival up = hiPSC single-cell survival enhancement | survival enhancement, % at 20 µM | 360,000 compounds, 0.044% hits | ATPlite luminescence; 100% = ROCK inhibitor wells, 0% = DMSO; in the data active = survival enhancement above about 18%;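 note: cells exposed to compounds for 16 hours before the ATP read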
A number is an active result; – = inactive; · = not tested or not shown.

SMILES	MT1-MMP act inh	DAGLB inh	Ecoli rRNA inh	Cneo AK release	SKN-1 block	iPSC survival up
C/C(=N\NC(=S)NC1CCCCC1)c1c(F)cccc1F	–	–	–	–	–	–
C[C@@H]1CCCCO[C@H](CN(C)C(=O)c2ccccc2)[C@@H](C)CN([C@@H](C)CO)C(=O)c2cc(NC(=O)c3ccccc3)ccc2O1	·	·	–	96.4	·	·
O=C(COc1ccc(Br)cc1)NCc1cn2ccccc2n1	–	–	–	·	–	–
Cc1n[nH]c(C)c1Sc1ccccc1[N+](=O)[O-]	–	–	-34	·	–	–
COc1cc(C=NNC(=O)c2ccc(NS(=O)(=O)c3cccs3)cc2)cc(Br)c1O	–	–	-31.4	–	–	–
COc1ccc(-c2cc(C(=O)NCc3ccc(C(F)(F)F)cc3)[nH]n2)c(C)c1	–	·	-20	–	–	–
O=C(Nc1ccccc1Cl)N1C[C@H]2[C@@H](c3ccccc31)[C@H](CO)N2Cc1ccccc1	·	·	-23.1	–	·	·
C[C@H](CO)N1C[C@H](C)[C@H](CN(C)Cc2cccnc2)Oc2ncc(/C=C/c3ccccc3)cc2C1=O	·	·	–	–	·	·
Clc1cccc(OCCOCCN2CCNCC2)c1Cl	–	·	-15.8	–	–	–
CC=Cc1ccc2n(c1=O)C[C@H]1[C@H](CO)[C@@H](C(=O)NC3CCC3)N(Cc3ccncc3)[C@@H]21 (mixture of isomers)	·	·	–	·	·	·
Brc1cccc(OCCSc2ncccn2)c1	–	·	–	–	50.0	–
Cc1cc(/C=N/n2cnnc2)c(C)n1-c1ccc(OCc2ccccc2F)cc1	–	–	-43	–	–	–
CCOC(=O)c1ccc(NC(=O)CN2CCN(c3ccccc3)CC2)cc1	–	–	·	–	–	–
CC(=O)c1cnc2c(-c3ccccc3)c(C(F)(F)F)nn2c1C	–	–	·	·	–	–
CN(CCOc1ccccc1)C(=O)c1ccc(OC2CCN(C(=O)C3CC3)CC2)cc1	–	–	-18.6	–	–	–
COC(=O)CCC(=O)N(CCN(Cc1ccccc1)C(=O)CCC(=O)OC)Cc1ccccc1	–	–	-16.4	·	–	–
C/C=C/c1ccc([C@@H]2[C@H](CO)N(C(C)=O)C23CN(C(=O)c2cnccn2)C3)cc1	·	·	–	·	·	·
CC1=CC(C)(C)N(C(=O)CSc2nnc(N)s2)c2cc(C)c(C)cc21	–	–	·	–	–	–
CCC(=O)N(C)C[C@@H]1Oc2ncc(-c3ccccc3OC)cc2C(=O)N([C@H](C)CO)C[C@H]1C	·	·	–	–	·	·
COc1ccc(-n2c(C)cc(C(=O)COC(=O)Cc3n[nH]c(=O)c4ccccc34)c2C)cc1	–	–	–	·	–	–
CC(C)c1cc(C(C)C)c(S(=O)(=O)N2CCNCC2)c(C(C)C)c1	–	–	-44	–	–	–
O=C(Nc1cc(F)ccc1F)N1CCCCN2[C@H](CO)[C@H](c3ccc(-c4cccnc4)cc3)[C@@H]2C1	·	·	–	–	·	·
COc1ccc2cc(C(=O)C3CCCN(Cc4ccccn4)C3)ccc2c1 (stereo not drawn)	–	–	–	–	–	–
COc1cc(OC)cc(-c2nc(-c3cccs3)no2)c1	–	–	–	·	–	–
Cc1c(C(O)CN2CCN(Cc3ccc4c(c3)OCO4)CC2)c2ccccc2n1C (stereo not drawn)	–	–	–	–	–	–
SMILES	MT1-MMP act inh	DAGLB inh	Ecoli rRNA inh	Cneo AK release	SKN-1 block	iPSC survival up
O=C(NCCc1ccccc1)c1ccc2c(c1)S(=O)(=O)c1ccccc1C2=O	–	–	-23	–	–	–
Cc1nc(N)c(C#N)c(-c2ccc3c(c2)OCO3)c1C	–	–	–	–	–	–
Cc1c(C(=O)O)oc2ccc(S(=O)(=O)NCc3ccc(F)cc3)cc12	–	–	·	·	–	–
C[C@@H]1CCCCO[C@H](CN(C)Cc2ccc(C(F)(F)F)cc2)[C@@H](C)CN([C@H](C)CO)C(=O)c2cc(NC(=O)CCCCCC(=O)Nc3ccccc3N)ccc2O1	·	·	–	·	·	·
CC(=O)Nc1ccc2c(c1)C(=O)N(C)[C@H]1CC[C@H](CC(=O)Nc3cn(C)nc3C)O[C@H]1CO2	·	·	–	–	·	·
N/C(=N\OC(=O)c1ccc(Cl)cc1Cl)c1ccncc1	–	–	·	·	40.4	–
C[C@@H]1CN([C@H](C)CO)C(=O)c2cc(-c3ccc(F)cc3)cnc2O[C@H]1CN(C)C(=O)Nc1ccc(F)cc1	·	·	–	·	·	·
O=[N+]([O-])c1ccc(N/N=C/c2cccc(O)c2O)cc1	–	–	-31	–	–	–
Cc1oc2c(CN3CCCC3)c(O)ccc2c(=O)c1-c1ccc(Br)cc1	–	–	-28.5	–	–	–
C=CCOc1ccc(C2C3=C(CCCC3=O)N(CC(=O)O)C3=C2C(=O)CCC3)cc1OCC	–	–	–	–	–	–
O=C1c2ccccc2C(=O)N1CCc1nc(-c2ccc(Cl)cc2)no1	–	–	·	–	48	–
Cc1noc(C)c1NC(=O)N(C)C[C@@H]1OCCCC[C@@H](C)Oc2ccc(NS(C)(=O)=O)cc2C(=O)N([C@H](C)CO)C[C@@H]1C	·	·	–	–	·	·
COc1cccc(CNC(=O)C[C@H]2C=C[C@H](NC(=O)C3CCC3)[C@H](CO)O2)c1	·	·	–	–	·	·
C[C@@H]1CN([C@@H](C)CO)C(=O)c2cc(-c3ccc(F)cc3)cnc2O[C@@H]1CN(C)C(=O)Nc1ccc(F)cc1	·	·	–	·	·	·
Cc1cccc(CN2CCN(C3CN(Cc4cn(Cc5cccc(Cl)c5)nn4)S(=O)(=O)C3)CC2)c1 (stereo not drawn)	–	·	-36	·	–	–
N/C(=N\OC(=O)Cc1ccccc1)c1ccccc1Cl	–	–	-17.4	·	–	–
COc1ccc(CONc2ncnc3nonc23)cc1[N+](=O)[O-]	–	–	-25.4	·	–	–
C[C@@H]1CN([C@H](C)CO)C(=O)c2cc(NC(=O)CCC(F)(F)F)ccc2O[C@@H](C)CCCCO[C@@H]1CN(C)C(=O)c1ccncc1	·	·	–	88.9	·	·
C[C@@H]1CN([C@@H](C)CO)C(=O)c2cc(/C=C/c3ccccc3)cnc2O[C@H]1CN(C)Cc1cccnc1	·	·	–	–	·	·
CC(C)NC(=O)Nc1cccc2c1O[C@H](CN(C)C)[C@H](C)CN([C@H](C)CO)C2=O	·	·	–	100	·	·
O=S(=O)(NN=Cc1ccc(O)cc1O)c1cc(Cl)c(Cl)cc1Cl	–	–	-15	–	–	–
Cc1cc2cc(CNC(=O)Nc3cccc(Cl)c3)ccc2n1C	–	–	–	–	–	–
N#CCC(=O)Nc1ccc(C(=O)OCC(=O)Nc2ccc3ccccc3c2)cc1	–	–	-18	·	–	–
